Measured values reported in ChEMBL document CHEMBL1147105, “In vitro and in vivo activities of PD 0305970 and PD 0326448, new bacterial gyrase/topoisomerase inhibitors with potent antibacterial activities versus multidrug-resistant gram-positive and fastidious organism groups” (2007).

Assays:
Enterococcus faecalis [1] = assay: Antibacterial activity against VanB-resistant Enterococcus faecalis; format: functional
Summary of the method: (§1)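 Broth microdilution MIC per CLSI guidelines, incubated at 35°C. Cation-adjusted Mueller-Hinton broth for nonfastidious organisms and staphylococci. Streptococci tested in the same broth with 3% lysed horse blood. Anaerobes tested in supplemented Brucella broth inside an anaerobe chamber (5% CO2, 5% H2, 90% N2), read after 48 h. Strains were mainly recent clinical isolates with confirmed identity.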

Enterococcus faecalis [2] = assay: Antibacterial activity against beta-lactamase positive Enterococcus faecalis; format: functional
Summary of the method: (§2)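 MIC by CLSI broth microdilution for nonfastidious organisms, in cation-adjusted Mueller-Hinton broth incubated at 35°C.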

Enterococcus faecium [3] = assay: Antibacterial activity against Enterococcus faecium; format: functional; summary of the method: as §1
Enterococcus faecium [4] = assay: Antibacterial activity against VanB-resistant Enterococcus faecium; format: functional; summary of the method: as §1
[5] = test system: Enterococcus casseliflavus; assay: Antibacterial activity against Enterococcus casseliflavus; format: functional
Enterococcus gallinarum = assay: Antibacterial activity against Enterococcus gallinarum; format: functional
Corynebacterium jeikeium = assay: Antibacterial activity against Corynebacterium jeikeium; format: functional
Summary of the method: (§3)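 Broth microdilution MIC following CLSI guidelines, in cation-adjusted Mueller-Hinton broth containing 3% lysed horse blood, incubated at 35°C. Clinical isolates with identity confirmed. Reported as MIC range, MIC50 and MIC90.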

Corynebacterium sp. = assay: Antibacterial activity against Corynebacterium sp.; format: functional; summary of the method: as §3
Haemophilus influenzae [6] = assay: Antibacterial activity against beta-lactamase negative Haemophilus influenzae; format: functional
Summary of the method: (§4)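 Broth microdilution MIC following CLSI guidelines, in Haemophilus test medium at 35°C.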

Haemophilus influenzae [7] = assay: Antibacterial activity against beta-lactamase positive Haemophilus influenzae; format: functional; summary of the method: as §4
Moraxella catarrhalis [8] = assay: Antibacterial activity against beta-lactamase negative Moraxella catarrhalis; format: functional
Moraxella catarrhalis [9] = assay: Antibacterial activity against beta-lactamase positive Moraxella catarrhalis; format: functional
Neisseria gonorrhoeae = assay: Antibacterial activity against Neisseria gonorrhoeae; format: functional
Summary of the method: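 MIC by broth microdilution in gonococcal broth, incubated at 35°C in 5% CO2. Reported as MIC range, MIC50 and MIC90.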

Citrobacter koseri = assay: Antibacterial activity against Citrobacter diversus; format: functional
Summary of the method: (§5)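 Broth microdilution MIC following CLSI guidelines, in cation-adjusted Mueller-Hinton broth, incubated at 35°C. Recent clinical isolates and reference strains, with identity confirmed by automated and standard microbiological methods. Results reported as MIC range, MIC50 and MIC90.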

Citrobacter freundii = assay: Antibacterial activity against Citrobacter freundii; format: functional; summary of the method: as §5
Escherichia coli = assay: Antibacterial activity against Escherichia coli; format: functional; summary of the method: as §5
Klebsiella oxytoca = assay: Antibacterial activity against Klebsiella oxytoca; format: functional; summary of the method: as §5
Proteus vulgaris = assay: Antibacterial activity against Proteus vulgaris; format: functional; summary of the method: as §5
Salmonella typhimurium = assay: Antibacterial activity against Salmonella enterica serovar Typhimurium; format: functional, Salmonella enterica subsp. enterica serovar Typhimurium; summary of the method: as §5
Shigella dysenteriae = assay: Antibacterial activity against Shigella dysenteriae; format: functional
Shigella flexneri = assay: Antibacterial activity against Shigella flexneri; format: functional; summary of the method: as §5
Shigella sonnei = assay: Antibacterial activity against Shigella sonnei; format: functional; summary of the method: as §5
Serratia marcescens = assay: Antibacterial activity against Serratia marcescens; format: functional; summary of the method: as §5
Acinetobacter sp. = assay: Antibacterial activity against Acinetobacter sp.; format: functional; summary of the method: as §5
Actinomyces sp. = assay: Antibacterial activity against Actinomyces sp.; format: functional
Finegoldia magna = assay: Antibacterial activity against Peptostreptococcus magnus; format: functional
Summary of the method: (§6)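 Anaerobic broth microdilution MIC following CLSI guidelines, in supplemented Brucella broth. Run in an anaerobe chamber under 5% CO2, 5% H2 and 90% N2 at 35°C, and read after 48 h. Reported as MIC range, MIC50 and MIC90.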

Clostridium perfringens = assay: Antibacterial activity against Clostridium perfringens; format: functional; summary of the method: as §1
Fusobacterium nucleatum = assay: Antibacterial activity against Fusobacterium nucleatum; format: functional; summary of the method: as §6
[10] = test system: Fusobacterium necrophorum; assay: Antibacterial activity against Fusobacterium necrophorum; format: functional; summary of the method: as §6
Bacteroides fragilis = assay: Antibacterial activity against Bacteroides fragilis; format: functional; summary of the method: as §6
Bacteroides ovatus = assay: Antibacterial activity against Bacteroides ovatus; format: functional; summary of the method: as §6
Staphylococcus aureus [11] = assay: Antibacterial activity against oxacillin-susceptible Staphylococcus aureus; format: functional; summary of the method: as §2
Staphylococcus aureus [12] = assay: Antibacterial activity against oxacillin and levofloxacin-resistant Staphylococcus aureus; format: functional; summary of the method: as §1
Staphylococcus aureus [13] = assay: Antibacterial activity against vancomycin-intermediate Staphylococcus aureus; format: functional; summary of the method: as §1
[14] = test system: Staphylococcus epidermidis; assay: Antibacterial activity against oxacillin-resistant Staphylococcus epidermidis; format: functional; summary of the method: as §1
[15] = test system: Staphylococcus haemolyticus; assay: Antibacterial activity against Staphylococcus haemolyticus; format: functional; summary of the method: as §3
Streptococcus equinus = assay: Antibacterial activity against Streptococcus bovis; format: functional
Summary of the method: (§7)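 Broth microdilution MIC following CLSI guidelines, in cation-adjusted Mueller-Hinton broth with 3% lysed horse blood. Plates incubated at 35°C. Clinical isolates and reference strains, with identity confirmed by standard microbiological methods.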

Streptococcus sanguinis = assay: Antibacterial activity against Streptococcus sanguis; format: functional; summary of the method: as §7
Streptococcus pneumoniae = assay: Antibacterial activity against penicillin-intermediate resistant Streptococcus pneumoniae; format: functional; summary of the method: as §1
Enterococcus faecalis [16] = assay: Antibacterial activity against Enterococcus faecalis; format: functional; summary of the method: as §1
Anaerococcus prevotii = assay: Antibacterial activity against Peptostreptococcus prevotii; format: functional; summary of the method: as §6
Prevotella bivia = assay: Antibacterial activity against Prevotella bivia; format: functional; summary of the method: as §6
Prevotella buccae = assay: Antibacterial activity against Prevotella buccae; format: functional; settings: Segatella buccae; summary of the method: as §6
[17] = test system: Prevotella melaninogenica; assay: Antibacterial activity against Prevotella melaninogenica; format: functional; summary of the method: as §6
Hoylesella oralis = assay: Antibacterial activity against Prevotella oralis; format: functional; summary of the method: as §6
Cutibacterium acnes = assay: Antibacterial activity against Propionibacterium acnes; format: functional
Streptococcus mitis = assay: Antibacterial activity against Streptococcus mitis; format: functional; summary of the method: as §7
Salmonella enteritidis = assay: Antibacterial activity against Salmonella enterica serovar Enteritidis; format: functional, Salmonella enterica subsp. enterica serovar Enteritidis; summary of the method: as §5

Cc1c(N2CC[C@@H]([C@H](C)N)C2)c(F)cc2c(=O)[nH]c(=O)n(C3CC3)c12
16 µg/mL: MIC90 (Klebsiella oxytoca) | MIC90 (Bacteroides fragilis) | MIC50 (Bacteroides ovatus)
0.5 µg/mL: MIC90 (Enterococcus faecalis [1]) | MIC90 (Enterococcus gallinarum) | MIC50 (Corynebacterium jeikeium) | MIC50 (Corynebacterium sp.) | MIC90 (Haemophilus influenzae [6]) | MIC50 (Haemophilus influenzae [7]) | MIC50 (Moraxella catarrhalis [8]) | MIC50 (Moraxella catarrhalis [9]) | MIC90 (Moraxella catarrhalis [9]) | MIC50 (Neisseria gonorrhoeae) | MIC90 (Enterococcus faecalis [16]) | MIC50 (Prevotella bivia) | MIC50 (Prevotella buccae) | MIC50 [17] | MIC50 (Hoylesella oralis)
32 µg/mL: MIC90 (Serratia marcescens) | MIC90 (Bacteroides ovatus)
4 µg/mL: MIC90 (Enterococcus faecium [3]) | MIC90 (Salmonella typhimurium) | MIC90 (Shigella dysenteriae) | MIC90 (Shigella flexneri) | MIC90 (Shigella sonnei) | MIC50 (Serratia marcescens) | MIC50 (Acinetobacter sp.) | MIC90 (Staphylococcus aureus [12]) | MIC50 (Cutibacterium acnes) | MIC90 (Salmonella enteritidis)
1 µg/mL: MIC50 (Enterococcus faecium [3]) | MIC (Enterococcus faecium [4]) | MIC90 (Corynebacterium jeikeium) | MIC90 (Corynebacterium sp.) | MIC90 (Haemophilus influenzae [7]) | MIC90 (Moraxella catarrhalis [8]) | MIC90 (Neisseria gonorrhoeae) | MIC (Actinomyces sp.) | MIC50 (Staphylococcus aureus [12]) | MIC90 [15]
0.03 µg/mL: MIC50 (Streptococcus sanguinis) | MIC50 (Streptococcus mitis)
0.25 µg/mL: MIC50 (Enterococcus faecalis [1]) | MIC50 [5] | MIC90 [5] | MIC50 (Enterococcus gallinarum) | MIC50 (Haemophilus influenzae [6]) | MIC50 (Staphylococcus aureus [11]) | MIC90 (Staphylococcus aureus [11]) | MIC (Staphylococcus aureus [13]) | MIC50 [14] | MIC90 [14] | MIC50 [15] | MIC50 (Enterococcus faecalis [16])
> 64 µg/mL: MIC90 (Citrobacter freundii)
0.06 µg/mL: MIC (Enterococcus faecalis [2]) | MIC (Finegoldia magna) | MIC50 (Streptococcus equinus) | MIC90 (Streptococcus equinus) | MIC90 (Streptococcus sanguinis) | MIC50 (Streptococcus pneumoniae) | MIC (Anaerococcus prevotii) | MIC90 (Streptococcus mitis)
8 µg/mL: MIC90 (Citrobacter koseri) | MIC50 (Citrobacter freundii) | MIC90 (Escherichia coli) | MIC90 (Clostridium perfringens) | MIC50 (Bacteroides fragilis) | MIC90 (Cutibacterium acnes)
0.125 µg/mL: MIC (Fusobacterium nucleatum) | MIC [10] | MIC90 (Streptococcus pneumoniae)
64 µg/mL: MIC90 (Acinetobacter sp.)
2 µg/mL: MIC50 (Citrobacter koseri) | MIC50 (Escherichia coli) | MIC50 (Klebsiella oxytoca) | MIC (Proteus vulgaris) | MIC50 (Salmonella typhimurium) | MIC50 (Shigella dysenteriae) | MIC50 (Shigella flexneri) | MIC50 (Shigella sonnei) | MIC50 (Clostridium perfringens) | MIC90 (Prevotella bivia) | MIC90 (Prevotella buccae) | MIC90 [17] | MIC90 (Hoylesella oralis) | MIC50 (Salmonella enteritidis)

COc1c(N2CCNC(C)C2)c(F)cc2c(=O)c(C(=O)O)cn(C3CC3)c12 (centres undefined) [GATIFLOXACIN]
1 µg/mL: MIC90 [5] | MIC90 (Enterococcus gallinarum) | MIC90 (Escherichia coli) | MIC90 (Klebsiella oxytoca) | MIC50 (Bacteroides fragilis) | MIC50 (Streptococcus equinus) | MIC90 (Streptococcus equinus) | MIC50 (Cutibacterium acnes)
0.004 µg/mL: MIC50 (Neisseria gonorrhoeae)
0.06 µg/mL: MIC50 (Moraxella catarrhalis [8]) | MIC90 (Moraxella catarrhalis [8]) | MIC90 (Moraxella catarrhalis [9]) | MIC90 (Citrobacter koseri) | MIC (Proteus vulgaris) | MIC90 (Salmonella typhimurium) | MIC90 (Shigella dysenteriae) | MIC90 (Shigella flexneri) | MIC90 (Shigella sonnei) | MIC (Finegoldia magna) | MIC (Anaerococcus prevotii) | MIC90 (Salmonella enteritidis)
4 µg/mL: MIC90 (Serratia marcescens) | MIC50 (Bacteroides ovatus) | MIC90 [15]
0.5 µg/mL: MIC50 [5] | MIC50 (Enterococcus gallinarum) | MIC90 (Corynebacterium jeikeium) | MIC50 (Clostridium perfringens) | MIC90 (Clostridium perfringens) | MIC50 (Streptococcus sanguinis) | MIC90 (Streptococcus sanguinis) | MIC90 (Streptococcus pneumoniae) | MIC90 (Prevotella bivia) | MIC90 (Prevotella buccae) | MIC90 [17] | MIC90 (Hoylesella oralis) | MIC50 (Streptococcus mitis) | MIC90 (Streptococcus mitis)
0.125 µg/mL: MIC50 (Corynebacterium jeikeium) | MIC (Actinomyces sp.) | MIC50 (Staphylococcus aureus [11]) | MIC90 (Staphylococcus aureus [11]) | MIC50 [15]
8 µg/mL: MIC50 (Enterococcus faecalis [1]) | MIC50 (Enterococcus faecium [3]) | MIC90 (Bacteroides fragilis) | MIC50 (Staphylococcus aureus [12]) | MIC (Staphylococcus aureus [13]) | MIC50 (Enterococcus faecalis [16]) | MIC90 (Cutibacterium acnes)
0.015 µg/mL: MIC90 (Haemophilus influenzae [6]) | MIC50 (Haemophilus influenzae [7]) | MIC90 (Haemophilus influenzae [7]) | MIC (Fusobacterium nucleatum) | MIC [10]
0.008 µg/mL: MIC50 (Haemophilus influenzae [6]) | MIC90 (Neisseria gonorrhoeae)
0.25 µg/mL: MIC (Enterococcus faecalis [2]) | MIC50 (Corynebacterium sp.) | MIC50 (Citrobacter freundii) | MIC50 (Serratia marcescens) | MIC50 (Streptococcus pneumoniae) | MIC50 (Prevotella bivia) | MIC50 (Prevotella buccae) | MIC50 [17] | MIC50 (Hoylesella oralis)
0.03 µg/mL: MIC50 (Moraxella catarrhalis [9]) | MIC50 (Citrobacter koseri) | MIC50 (Escherichia coli) | MIC50 (Klebsiella oxytoca) | MIC50 (Salmonella typhimurium) | MIC50 (Shigella dysenteriae) | MIC50 (Shigella flexneri) | MIC50 (Shigella sonnei) | MIC50 (Acinetobacter sp.) | MIC50 (Salmonella enteritidis)
32 µg/mL: MIC90 (Corynebacterium sp.) | MIC90 [14]
2 µg/mL: MIC (Enterococcus faecium [4]) | MIC50 [14]
64 µg/mL: MIC90 (Enterococcus faecium [3])
16 µg/mL: MIC90 (Enterococcus faecalis [1]) | MIC90 (Citrobacter freundii) | MIC90 (Acinetobacter sp.) | MIC90 (Bacteroides ovatus) | MIC90 (Staphylococcus aureus [12]) | MIC90 (Enterococcus faecalis [16])
